Results on two molecules are retold here after publication PMC3734847 (Integrative biology : quantitative biosciences from nano to …, 2012).

The test system of one series is Tu212 SCC cells. The series can be described thus: Neutral Red dye cell viability. It is filed as cell-based, human. The method in brief: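 Tu212 cells grown in DMEM/F12 with 10% FBS, penicillin/streptomycin and 2 mM L-glutamine at 37°C, 5% CO2. Plated in 96 wells and left overnight to adhere. Test compound (0–20 μM) or 0.1% DMSO vehicle added in triplicate. Neutral Red (50 μg/mL in fresh medium) added for 30 min at 37°C, then two PBS washes. Dye eluted with 0.5 N HCl/35% ethanol and read at OD570. Blank subtracted and triplicates averaged.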

A short description of series [1]: Aqueous solubility by laser nephelometry. The settings on record: phosphate buffered saline with 1% DMSO, pH 7.4. In kind it is physicochemical.
Series [2] has as its system Tu212 SCC xenografts. The series can be described thus: EF31 i.p. therapy of Tu212 SCC xenografts in female athymic nude mice. In kind it is in vivo.
Series [3] is described as follows: Pharmacokinetic study of EF31 i.p. in mice. It is filed as in vivo, ND4 Swiss Webster mice. The settings on record: mouse; for AUC(0-inf) / Vd/F / half-life / Cmax / Tmax: male, ND4 Swiss Webster, plasma, ip; for Cmax / Tmax: mouse plasma; for Tmax: DMSO/0.5% CMC (10%/90%). In a few lines:
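Male ND4 Swiss Webster mice (25–30 g) got one i.p. dose of 12.5 or 25 mg/kg in 10% DMSO/0.5% CMC. One submandibular blood sample per mouse, under ketamine/xylazine, at 0.08, 0.25, 0.5, 1, 2, 3, 4 or 6 h (n=3/time point). Heparinized plasma stored at −80°C, deproteinated with acetonitrile and run on LC/MS/MS with internal standard.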

For another series, the system named is NF-κB signaling pathway. In words: Western blotting of xenograft tumor extracts for the NF-κB signaling pathway. The conditions noted are these: 6 weeks, Western blot. In kind it is in vivo, athymic nude mice. The method in brief: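 Tu212 cells (2 × 10^6) implanted s.c. in female athymic nude mice. Mice (n=10/group) dosed i.p. once daily, 5 days/week, with test compound at 12.5 or 25 mg/kg, or with vehicle (0.5% CMC/10% DMSO in water). Tumors lysed in RIPA buffer with protease inhibitors for 30 min on ice, then cleared at 13,000 rpm for 15 min at 4°C. 100 μg protein run on 10% SDS-PAGE and transferred to PVDF.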
In general terms: A western blot detects proteins with antibodies after separation by electrophoresis.

Series [4] is described as follows: Serum chemistry profile and pathologic examination of normal organs. In kind it is in vivo, mice. The conditions noted are these: 12.5 and 25 mg/kg i.p.
Series [5] relates to Tu212 SCC xenografts. The series can be described thus: H & E staining and immunohistochemistry of xenograft tumor tissues. It is filed as in vivo, athymic nude mice.
Setting [6] is: 12.5 mg/kg, 12.5 mg/kg i.p. single dose.
Setting [7] is: 25 mg/kg, 25 mg/kg i.p. single dose.
The mark [8] stands for this setting: 12.5 and 25 mg/kg i.p., dose-dependent.

Structures are written as SMILES. Values joined by “and” are separate entries in the source; they are usually repeats but may differ in a detail not shown here. Identical values can stand only once. “Also recorded” adds a separate entry of the source. Like-named read-outs stand apart in the source and are kept apart here.

As usually defined, the IC50 is the point on the concentration scale where inhibition reaches its midpoint. The solubility is the concentration that dissolves in the medium under given conditions. Usually AUC(0-inf) stands for the area under the concentration-time curve extrapolated to infinity. The term Vd/F denotes the volume of distribution divided by bioavailability. For orientation: half-life means the time needed for the level to fall by half in the phase considered. A high value points to slow loss. The Cmax is the maximum level reached in the sampled fluid or tissue. A word on the Tmax: it is the time at which the peak concentration occurs. Consider `O=C1C(=Cc2ccccn2)CNCC1=Cc1ccccn1` [EF31, 3,5-bis(2-pyridinylmethylidene)-4-piperidone], for which, in the series on Tu212 SCC cells (Homo sapiens, TU212, read-out: IC50, viable cells), the IC50 turned out to be 7 µM. Moreover, the solubility at 90 min in series [1] was 13 µg/mL and 47 µM. In addition, the “tumor size vs vehicle control” value in the series on Tu212 SCC xenografts [2] (12.5 mg/kg i.p. once/day 5 days/week, n = 10, p < 0.05–0.01) is given as “reduced tumor size significantly”. Further, the “dose relative to maximally tolerated dose (MTD)” value with Tu212 SCC xenografts [2] (25 mg/kg i.p.) is listed as “may be above the maximally tolerated dose”. Besides, in the series with Tu212 SCC xenografts [2] (25 mg/kg i.p. group, n = 10), the “animals died, apparently due to treatment” value was “three”. The “tumor size / tumor growth vs vehicle control” value in the series with Tu212 SCC xenografts [2] (25 mg/kg i.p. once/day 5 days/week, n = 10, p < 0.05–0.01) was “inhibited tumor growth almost completely; also recorded: reduced tumor size significantly”. Besides, the “temporary reduction of body weight” value with Tu212 SCC xenografts [2] (25 mg/kg i.p., on average, regained as treatment continued) is ~ 10%. In addition, the “suppression of tumor growth, dose dependence” value in the series with Tu212 SCC xenografts [2] (12.5 and 25 mg/kg i.p. daily 5 days a week for over one month) was “dose-dependent suppression of tumor growth”. Moreover, in series [3] (12.5 mg/kg), the AUC(0-inf) stood at 3390 ng·h/mL, the Vd/F was determined as 11.5 L/kg and the half-life is 2.2 h. Moreover, in series [3] (setting [6]), the Cmax is 1070 ng/mL and the Tmax turned out to be 0.25 h. In series [3] (25 mg/kg), the AUC(0-inf) stood at 7770 ng·h/mL, the Vd/F worked out at 11.1 L/kg and the half-life is 2.4 h. In addition, in series [3] (setting [7]), the Cmax was found to be 2130 ng/mL and the Tmax amounted to 0.5 h. Moreover, the “estimated volumes of distribution” value in series [3] (12.5 and 25 mg/kg i.p.) is ~ 11 L/kg. In addition, in the series with NF-κB signaling pathway (25 mg/kg i.p.), the “level of phosphorylated IKKα in tumors vs control” value was “reduced” and the “level of total IKKα in tumors vs control” value is listed as “increased in a dose-dependent manner”. In the series with NF-κB signaling pathway (12.5 and 25 mg/kg i.p.), the “level of IκBα phosphorylated at serine 32 and 36 in tumors” value is on record as “increased”; the “level of phosphorylated IKKβ in tumors” value is listed as “reduced”. In the series with NF-κB signaling pathway (setting [8]), the “level of phosphorylated NF-κB p65 at Ser276 in tumors” value is “decreased”, the “level of total IKKβ in tumors” value is recorded as “increased”, the “level of total IκBα in tumors” value is “decreased” and the “level of total p65 in tumors” value is “decreased”. Besides, the “pathologic examination (hematoxylin-eosin) of liver, kidneys, lungs and spleen” value in series [4] (n = 5/group) is reported as “normal”. Further, the serum chemistry profile result in series [4] (treated mice, normal values from the University of Minnesota) is on record as “all within the normal values”. For the same molecule, the “degree of IHC staining of phosphorylated IκBα in tumors” value in the series on Tu212 SCC xenografts [5] (0, 12.5 and 25 mg/kg i.p. daily 5 days a week for 5 weeks) is “stronger in tumors treated at 25 mg/kg than 12.5 mg/kg, which is stronger than that in the control”. The “H & E staining of tumor tissues” value with Tu212 SCC xenografts [5] (25 mg/kg i.p. daily 5 days a week for 5 weeks) was “tumor cells are replaced with fibrous scar tissue”.

Turning to `O=C1/C(=C/c2ccccc2F)CNC/C1=C\c1ccccc1F` [EF24, reference compound], the IC50 with Tu212 SCC cells (read-out: IC50, viable cells, Tu212 cells, Neutral Red Dye assay, 0–20 μM, triplicate, 48 hours (Fig. 1 legend; methods: 72 h)) was determined as 8 µM.
